In ChEMBL document CHEMBL4007411, “Design, Synthesis, and Biological Evaluation of Coupled Bioactive Scaffolds as Potential Anticancer Agents for Dual Targeting of Dihydrofolate Reductase and Thioredoxin Reductase” (J Med Chem, 2017):
pIC50: −log10 of the molar value. The source made the active and inactive calls. No cut-off for these calls is given here.

Columns and labels:
HCT-116 [1] = experiment: Upregulation of DHFR protein levels in human HCT116 cell lysate at 40 to 70 uM after 16 hrs by Western blot analysis; format: functional, cell-based
Method in brief: (§1)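 HCT116 plated at 1.5 x 10^6 per 100 mm plate, grown 48 h, then treated 16 h at 40 to 70 µM. Adherent and floating cells pooled and lysed in Triton X-100 buffer with protease inhibitors. Lysates cleared and protein measured by Bradford. Equal protein run on SDS-PAGE and blotted. DHFR or TrxR detected by ECL, β-actin antibody also used. Three independent experiments.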

HCT-116 [2] = experiment: Antiproliferative activity against human HCT116 cells after 72 hrs by MTT assay; format: functional; details: HCT-116, 72 h
Method in brief: (§2)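 Cells kept in RPMI 1640 with 10% FBS, penicillin and streptomycin at 37°C and 5% CO2. Seeded at 1.0 x 10^4/well and left to adhere overnight. Serial dilutions made in medium from DMSO stocks. MTT at 400 µg/ml final for 4 h, read at T0 and after 72 h. Formazan dissolved in DMSO:glycine pH 10.5, A550. GI50 and LC50 interpolated from absorbance versus log concentration.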

[3] = molecular target: T1, Thioredoxin reductase 1, cytoplasmic (Rattus norvegicus, UniProt O89049); experiment: Inhibition of […] thioredoxin reductase after 60 mins by DTNB reduction assay; details: read-out: IC50
T1 sequence (O89049 whole entry): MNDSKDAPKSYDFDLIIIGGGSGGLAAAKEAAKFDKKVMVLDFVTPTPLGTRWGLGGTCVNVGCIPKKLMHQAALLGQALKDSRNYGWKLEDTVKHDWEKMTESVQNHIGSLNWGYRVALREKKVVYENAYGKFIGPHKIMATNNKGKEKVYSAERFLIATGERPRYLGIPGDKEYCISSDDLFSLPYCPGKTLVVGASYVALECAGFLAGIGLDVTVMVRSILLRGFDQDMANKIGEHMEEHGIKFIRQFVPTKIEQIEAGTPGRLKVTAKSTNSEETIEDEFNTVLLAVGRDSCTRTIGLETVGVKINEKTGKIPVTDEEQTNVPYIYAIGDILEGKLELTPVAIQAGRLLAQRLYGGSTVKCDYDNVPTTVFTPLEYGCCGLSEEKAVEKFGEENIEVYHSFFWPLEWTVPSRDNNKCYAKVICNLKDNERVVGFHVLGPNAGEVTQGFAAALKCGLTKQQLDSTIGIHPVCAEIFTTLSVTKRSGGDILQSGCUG
Method in brief: (§3)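 Rat liver TrxR at 2.1 units/ml preincubated with a range of test concentrations and 200 µM NADPH in 50 mM Tris-HCl, 1 mM EDTA, pH 7.5, at room temperature for 30 or 60 min. Equal volume of buffer with 5 mM DTNB and 200 µM NADPH then added. A412 followed over 2 min. Activity as % of vehicle Vmax; IC50 from log concentration plot.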

[4] = molecular target: T1, Thioredoxin reductase 1, cytoplasmic; experiment: Inhibition of […] thioredoxin reductase after 30 mins by DTNB reduction assay; details: read-out: IC50; method in brief: as §3
Dihydrofolate reductase = molecular target: T2, Dihydrofolate reductase (Homo sapiens, UniProt P00374); experiment: Inhibition of recombinant human DHFR assessed as reduction in conversion of DHF to THF measured every 30 secs for 6 mins by UV-Vis spectrophotometric method
T2 sequence (P00374 whole entry): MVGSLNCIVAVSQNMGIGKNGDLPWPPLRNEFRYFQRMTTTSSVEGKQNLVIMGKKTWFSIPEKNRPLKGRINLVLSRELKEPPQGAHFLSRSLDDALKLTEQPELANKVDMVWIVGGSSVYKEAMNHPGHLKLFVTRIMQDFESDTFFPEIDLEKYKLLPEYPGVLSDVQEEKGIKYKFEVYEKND

[5] = molecular target: T3, Dihydrofolate reductase (Homo sapiens) (UniProt P00374); experiment: Inhibition of DHFR in human HCT116 cell lysate assessed as reduction in conversion of DHF to THF after 16 hrs
T3 sequence (whole entry): T2 sequence (P00374 whole entry)
Method in brief: (§4)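 HCT116 cells treated 16 h at 0.001 to 1 µM or 40 to 70 µM, then lysed. 400 µg lysate protein in PBS with 50 µM DHF and 200 µM NADPH, with matching controls containing 1 µM methotrexate. A340 decrease followed over 15 min at room temperature. MTX-sensitive rate given as % of DMSO-treated cells. Mean of three independent experiments.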

HCT-116 [6] = experiment: Effect on thioredoxin reductase protein levels in human HCT116 cell lysate at 40 to 70 uM after 16 hrs by Western blot analysis; format: cell-based; details: hct-116, 16 h; method in brief: as §1
MCF7 = experiment: Antiproliferative activity against human MCF7 cells after 72 hrs by MTT assay; format: functional; details: MCF7, 72 h; method in brief: as §2
[7] = molecular target: T4, Thioredoxin reductase 1, cytoplasmic (Homo sapiens) (UniProt Q16881); experiment: Inhibition of thioredoxin reductase in human HCT116 cell lysate using thioredoxin as substrate after 16 hrs by end point insulin assay method
T4 sequence (whole entry): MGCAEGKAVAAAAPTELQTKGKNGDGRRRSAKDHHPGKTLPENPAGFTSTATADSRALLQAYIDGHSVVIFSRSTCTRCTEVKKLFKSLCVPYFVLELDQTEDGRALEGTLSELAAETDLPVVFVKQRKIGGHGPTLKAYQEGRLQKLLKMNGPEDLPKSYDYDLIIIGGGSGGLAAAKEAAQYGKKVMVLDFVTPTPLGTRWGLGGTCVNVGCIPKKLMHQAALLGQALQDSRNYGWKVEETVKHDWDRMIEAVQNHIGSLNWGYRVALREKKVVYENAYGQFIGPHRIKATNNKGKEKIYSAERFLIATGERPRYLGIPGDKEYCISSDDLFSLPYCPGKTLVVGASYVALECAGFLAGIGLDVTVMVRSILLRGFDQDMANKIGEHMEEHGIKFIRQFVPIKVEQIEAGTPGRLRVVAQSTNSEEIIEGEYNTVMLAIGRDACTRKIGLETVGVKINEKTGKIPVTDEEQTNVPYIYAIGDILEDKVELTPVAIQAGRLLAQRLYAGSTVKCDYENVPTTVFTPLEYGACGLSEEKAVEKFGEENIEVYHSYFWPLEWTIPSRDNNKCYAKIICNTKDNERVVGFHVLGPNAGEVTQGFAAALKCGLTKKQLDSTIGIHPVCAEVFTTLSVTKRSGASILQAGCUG
Method in brief: (§5)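 HCT116 cells treated 16 h at 0.001 to 1 µM or 40 to 70 µM, then lysed. Stopped with 1 mM DTNB and 240 µM NADPH in 6 M guanidine HCl and Tris pH 8.0, read at A412. Given as % of DMSO-treated cells. Mean of three experiments.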

[8] = molecular target: T3, Dihydrofolate reductase (Homo sapiens); experiment: Inhibition of DHFR in human HCT116 cell lysate assessed as reduction in conversion of DHF to THF at 40 to 70 uM after 16 hrs; method in brief: as §4
[9] = molecular target: T4, Thioredoxin reductase 1, cytoplasmic (Homo sapiens); experiment: Inhibition of thioredoxin reductase in human HCT116 cell lysate using thioredoxin as substrate at 0.001 to 1 uM after 16 hrs by end point insulin assay method
[10] = molecular target: T4, Thioredoxin reductase 1, cytoplasmic (Homo sapiens); experiment: Inhibition of thioredoxin reductase in human HCT116 cell lysate using thioredoxin as substrate at 40 to 70 uM after 16 hrs by end point insulin assay method; method in brief: as §5
[11] = molecular target: T3, Dihydrofolate reductase (Homo sapiens); details: 0.0001 to 1 uM

inhibition [10] | inhibition [11] | Structure (SMILES) | Activity (HCT-116 [1]) | GI50 (HCT-116 [2]) | CC50 (HCT-116 [2]; read-out: LC50 (the source's name)) | pIC50 [3] | pIC50 [4] | pIC50 (Dihydrofolate reductase) | inhibition [5] | Activity (HCT-116 [6]) | GI50 (MCF7) | LC50 (concentration killing 50% of cells present at T0) (MCF7) | inhibition [7] | inhibition [8] | inhibition [9]
 |  | Cl.NC1=NC2(CCCC2)N(OCCCOc2cccc(C(=O)/C=C/c3ccccc3)c2)C(N)=N1 | Active | 0.026 µM | 14.1 µM | 5.34 | 5.12 | 8.21 | Dose-dependent effect | Non-Toxic | 0.08 µM | 11.2 µM | Dose-dependent effect | Active | inactive
Active | inactive | O=C(/C=C/c1ccccc1)c1ccccc1 [CHALCONE] |  |  |  | 4.57 | 4.33 |  |  |  |  |  |  |  | inactive
